Screens deposited in PubChem by Sanford-Burnham Center for Chemical Genomics.
Rows were chosen to be rich in hits. Some 3% of all compounds tested hit in one or more screens of this group.
SENP6 block: inhibitors of human SENP6 protease | Q9GZR1 | Recombinant SENP6 catalytic domain, aminoluciferin luminescence | inhibition, % at 10 µM | hit rate 1.8% among 330,000;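 active = inhibition above about 50% at the single tested dose, limit read from the data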
SENP8 block-1: blocks the human protease SENP8 | purified SENP8, Z-RLRGG-aminoluciferin cleavage, luminescence | hit rate 1.2% among 330,000 | inhibition, % at 10 µM | Q96LD8 | AID 2540; in the data active = inhibition above about 50%
SENP8 block-2: blocks human SENP8 cleavage of Nedd8 substrate; Q96LD8; recombinant SENP8, Nedd8 substrate fluorescence; inhibition, % at 20 µM; hit rate 0.64% among 360,000; AID 602440; in the data active = inhibition mostly above about 40%, no sharp cut-off; inactive = mostly below about 27%
Apaf-1 inh: blocks human Apaf-1 apoptosome activity | O14727 | reconstituted apoptosome caspase-3 activity, DEVD-Rh110 fluorescence | inhibition, % at 20 µM | hit rate 0.71% among 330,000 | AID 489030; active = inhibition of at least 40% at 20 µM
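System: Apoptosome proteins | Medium: Hepes pH 7.5 with detergent and BSA | Also added: Cytochrome c trigger plus (Z-DEVD)2-Rh110 caspase-3 substrate | Incubation: 30 min compound preincubation, 50 min activation, room temperature | Detection: Rhodamine 110 fluorescence at Ex 480/Em 540 nm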
SENP7 block: SENP7 protease inhibition; Q9BQF6; recombinant SENP7, Z-RLRGG-aminoluciferin luminescence, 40 min; inhibition, % at 5 µM; hit rate 1.5% among 330,000;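 active = inhibition above about 50% at the single test dose, limit read from the data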
UBC13 inh: inhibitors of human UBC13 polyubiquitin chain formation | inhibition, % at 20 µM | TR-FRET | P61088 | hit rate 0.47% among 330,000; in the data active = inhibition above about 45%, passing the limit was not always enough
SENP8 conf: confirmation of human SENP8 protease inhibitors. shares compounds with SENP7 block. Recombinant SENP8, Z-RLRGG-aminoluciferin luminescence, 60 min. inhibition, % at 12.5 µM. hit rate 40% among 6,200. AID 488912;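 active = mean inhibition across replicates above about 50%, limit read from the data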
SENP6 conf: confirmation of human SENP6 protease inhibitors. shares compounds with SENP7 block. inhibition, % at 12.5 µM. AID 488915. hit rate 58% among 6,200. recombinant SENP6, Z-RLRGG-aminoluciferin luminescence
SENP7 confirm: confirmation of human SENP7 protease inhibitors. shares compounds with SENP7 block. recombinant SENP7, Z-RLRGG-aminoluciferin luminescence, 40 min. inhibition, % at 12.5 µM. hit rate 69% among 6,200
Casp3 select: selectivity test for SENP inhibitors: human caspase-3 inhibition. shares compounds with SENP7 block. inhibition, % at 12.5 µM. hit rate 60% among 6,200. purified caspase-3, Z-DEVD-aminoluciferin luminescence, 60 min;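 active = mean inhibition above about 50%, limit read from the data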
SENP luc ctr: counter-screen for SENP inhibitors: luminescence interference; hit rate 39% among 6,200; shares compounds with SENP7 block; inhibition, % at 12.5 µM; Pre-incubated SENP8/Z-RLRGG-aminoluciferin, luciferase luminescence interference;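 active = mean inhibition above about 50% when retested at one dose, limit read from the data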
A number is an active result.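 The calls were made as follows, unless noted: active = mean inhibition above about 50% in the one-dose retest (limit read from the data); inactive = the rest.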

CCNC(=O)C(=O)NCC(c1cccs1)S(=O)(=O)c1ccc(C)cc1 (centres undefined) was read as SENP6 block inactive, SENP8 block-1 inactive, SENP8 block-2 inactive, Apaf-1 inh inactive, SENP7 block inactive and UBC13 inh inactive.
`O=C(COc1ccccc1)Nc1ccc(-c2nnc(-c3ccco3)o2)cc1` gave SENP6 block inactive, SENP8 block-1 inactive, SENP8 block-2 inactive, Apaf-1 inh inactive, SENP7 block inactive and UBC13 inh inactive.
`O=[N+]([O-])c1ccc(/C=N/NC2=NS(=O)(=O)c3ccccc32)cc1` gave SENP6 block inactive, SENP8 block-1 inactive, SENP8 block-2 inactive, Apaf-1 inh inactive, SENP7 block inactive and UBC13 inh inactive.
`COc1ccc(-c2nnc(-c3ccc(F)cc3)o2)cc1` gave SENP6 block 57.8, SENP8 block-1 56.5, SENP8 block-2 inactive, Apaf-1 inh inactive, SENP7 block 68.8, UBC13 inh inactive, SENP8 conf inactive, SENP6 conf inactive, SENP7 confirm inactive, Casp3 select inactive and SENP luc ctr inactive.
For CN(CC(=O)Nc1cccc(F)c1)C(=O)c1cccc2ccccc12 the results were SENP6 block inactive, SENP8 block-1 inactive, SENP8 block-2 inactive, Apaf-1 inh inactive, SENP7 block inactive and UBC13 inh inactive.
CSCCC(NC(=O)COc1ccccc1)C(=O)N1CCN(c2ccccc2O)CC1 (centres undefined) was read as SENP6 block inactive, SENP8 block-1 inactive, SENP8 block-2 inactive, Apaf-1 inh inactive, SENP7 block inactive and UBC13 inh inactive.
`Cc1nc2ccccc2c(=O)n1/N=C/c1ccc([N+](=O)[O-])o1` gave SENP6 block inactive, SENP8 block-1 inactive, Apaf-1 inh inactive, SENP7 block inactive and UBC13 inh inactive.
For CCn1nnnc1NCc1ccc(OCc2ccc(F)cc2Cl)c(OC)c1 the results were SENP6 block inactive, SENP8 block-1 inactive, SENP8 block-2 inactive, Apaf-1 inh inactive, SENP7 block inactive and UBC13 inh inactive.
O=C(/C=C/c1ccccc1Cl)c1ccc(O)cc1 was read as SENP6 block 89.9, SENP8 block-1 82.3, SENP8 block-2 inactive, Apaf-1 inh inactive, SENP7 block 72.7, UBC13 inh inactive, SENP8 conf inactive, SENP6 conf inactive, SENP7 confirm inactive, Casp3 select inactive and SENP luc ctr 55.2.
`CCn1cnc2cc(NCc3nc4ccccc4n3C)ccc21` gave SENP6 block 72, SENP8 block-1 68, SENP8 block-2 inactive, Apaf-1 inh inactive, SENP7 block inactive, UBC13 inh inactive, SENP8 conf 78, SENP6 conf 77, SENP7 confirm 93, Casp3 select 92 and SENP luc ctr 78.
Screening O=C(c1cnn(-c2ccccc2)c1)c1cc(Br)ccc1O returned SENP6 block inactive, SENP8 block-1 inactive, SENP8 block-2 inactive, Apaf-1 inh inactive, SENP7 block inactive and UBC13 inh inactive.
For O=C(/C=C/Nc1ccccc1Br)c1ccccn1 the results were SENP6 block 97, SENP8 block-1 96, SENP8 block-2 inactive, Apaf-1 inh inactive, SENP7 block 100, UBC13 inh inactive, SENP8 conf inactive, SENP6 conf 100, SENP7 confirm 103, Casp3 select 97 and SENP luc ctr 89.
Screening CC1(C)Cc2c(sc(NC(=O)c3ccccc3)c2C(=O)O)CO1 returned SENP6 block inactive, SENP8 block-1 63.8, SENP8 block-2 inactive, Apaf-1 inh inactive, SENP7 block inactive, UBC13 inh inactive, SENP8 conf 76.9, SENP6 conf 69.3, SENP7 confirm 86.1, Casp3 select 82.4 and SENP luc ctr 59.4.
Oc1ccc(/C=C/c2ccnc3ccccc23)cc1 was read as SENP6 block 61, SENP8 block-1 inactive, SENP8 block-2 inactive, Apaf-1 inh inactive, SENP7 block inactive, UBC13 inh inactive, SENP8 conf inactive, SENP6 conf inactive, SENP7 confirm 74, Casp3 select inactive and SENP luc ctr inactive.
Cc1ccc(C(O)C(=O)c2ccco2)cc1 (centres undefined) was read as SENP6 block inactive, SENP8 block-1 inactive, SENP8 block-2 inactive, Apaf-1 inh inactive, SENP7 block 75, UBC13 inh inactive, SENP8 conf inactive, SENP6 conf inactive, SENP7 confirm inactive, Casp3 select inactive and SENP luc ctr inactive.
`CSc1ccccc1NC(=O)COc1ccc(Cl)cc1Cl` gave SENP6 block inactive, SENP8 block-1 inactive, SENP8 block-2 inactive, Apaf-1 inh inactive, SENP7 block inactive and UBC13 inh inactive.
For COc1ccccc1N=Cc1c(C)c(C#N)c2[nH]c3ccccc3n2c1=O the results were SENP6 block inactive, SENP8 block-1 inactive, SENP8 block-2 inactive, Apaf-1 inh inactive, SENP7 block inactive and UBC13 inh inactive.
CCOC(=O)CNC(=O)CSc1nnc(NC(=O)c2ccc(C)cc2)s1 was read as SENP6 block inactive, SENP8 block-1 inactive, SENP8 block-2 inactive, Apaf-1 inh inactive, SENP7 block inactive and UBC13 inh inactive.
O=C(c1nc2ccccn2c1CNCCOc1cccnc1)N1CCOCC1 was read as SENP6 block inactive, SENP8 block-1 inactive, SENP8 block-2 inactive, Apaf-1 inh inactive, SENP7 block inactive and UBC13 inh inactive.
`COc1ccc(Cc2nc3ccc(C(=O)NC(C)C)cc3o2)cc1` gave SENP8 block-2 inactive.
`COC(=O)C[C@@H]1OC[C@H](C(C)C)N1S(=O)(=O)c1ccc(C)cc1` gave SENP8 block-2 inactive.
Screening O=C(O)c1ccc(-c2noc(-c3cccc(Cl)c3)n2)cc1 returned SENP6 block 97, SENP8 block-1 98, SENP8 block-2 inactive, Apaf-1 inh inactive, SENP7 block 97, UBC13 inh inactive, SENP8 conf 98, SENP6 conf 99, SENP7 confirm 102, Casp3 select 98 and SENP luc ctr 95.
`COc1ccc2c(c1)CCc1c-2n[nH]c1C(=O)NCCC(C)C` gave SENP6 block inactive, SENP8 block-1 56, SENP8 block-2 inactive, Apaf-1 inh inactive, SENP7 block 60, UBC13 inh inactive, SENP8 conf inactive, SENP6 conf 54, SENP7 confirm 85, Casp3 select 52 and SENP luc ctr inactive.
